This assay deals with Hepatitis C virus NS3-NS4A protease (single-chain scNS3-4A). Nature of the assay: HCV scNS3-4A protease cleavage blockers – biochemical, FRET peptide fluorescence, powder samples, selectivity assay for HCV NS3 helicase inhibitor project, late-stage follow-up (AID 623964). The method, boiled down: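 System: single-chain HCV NS3-NS4A protease (scNS3-4A); Input: 10 nM scNS3-4A protease enzyme; Reagent: quenched FRET peptide substrate, 5-FAM donor with QXL 520 quencher; Detection: 5-FAM fluorescence recovery; Evaluation: IC50 from Hill-equation fit of initial velocities; Benchmarks: DMSO-only reference velocity.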

Calls of active or inactive are those of the source.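 Rule for the calls: active = compounds slowing the HCV NS3-NS4A protease by half at 50 µM or lower, per IC50; inactive = the rest.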

On to `Cc1ccc2nc(-c3ccc4nc(-c5ccc(NC(=O)c6cc(C(F)(F)F)cc(C(F)(F)F)c6)cc5)sc4c3)sc2c1S(=O)(=O)O`, for which the IC50 was 23 µM. Turning to `COc1ccc(NC(=O)Nc2ccc(-c3nc4ccc(-c5nc6ccc(C)c(S(=O)(=O)O)c6s5)cc4s3)cc2)cc1`, the IC50 is > 100 µM (inactive). On to `Cc1ccc2nc(-c3ccc4nc(-c5ccc(NC(=O)c6cccc(Cl)c6)cc5)sc4c3)sc2c1S(=O)(=O)O`, for which the IC50 is > 100 µM (inactive). Under `CN1CCN(Cc2cc(CN3CCN(C)CC3)c(O)c(=O)c(CN3CCN(C)CC3)c2)CC1` stands > 100 µM (inactive); under `Cc1ccc2nc(-c3ccc4nc(-c5ccc(NC(=O)c6cc(C(F)(F)F)ccc6F)cc5)sc4c3)sc2c1S(=O)(=O)O`, “inactive”; under `Cc1ccc2nc(-c3ccc4nc(-c5ccc(NC(=O)Nc6ccccc6)cc5)sc4c3)sc2c1S(=O)(=O)O`, > 100 µM (inactive). Under `Cc1cc(C(O)(c2ccc(Nc3ccccc3)cc2)c2ccc(Nc3ccc(S(=O)(=O)O)cc3)cc2)ccc1N` (stereo not drawn) stands “inactive”; under `Cc1ccc2nc(-c3ccc4nc(-c5ccc(NC(=O)c6ccc(Br)cc6)cc5)sc4c3)sc2c1S(=O)(=O)O`, 6 µM. Under `Cc1ccc2nc(-c3ccc4nc(-c5ccc6nc(-c7ccc8nc(-c9ccc(N)cc9)sc8c7)sc6c5)sc4c3)sc2c1S(=O)(=O)O` stands 2 µM. Consider `Cc1ccc2nc(-c3ccc4nc(-c5ccc(NC(=O)Nc6ccc(Cl)cc6)cc5)sc4c3)sc2c1S(=O)(=O)O`, for which the IC50 was 13 µM. Take `Cc1ccc2nc(-c3ccc4nc(-c5ccc(NC(=O)c6ccc(C(C)(C)C)cc6)cc5)sc4c3)sc2c1S(=O)(=O)O`: the IC50 entry is “inactive”.

Turning to `O=C(CCCCCCC(=O)Nc1ccc(-c2nc3ccccc3[nH]2)cc1)Nc1ccc(-c2nc3ccccc3[nH]2)cc1`, the IC50 was 47 µM. Under `COC(=O)c1ccc(C(=O)Nc2ccc(-c3nc4ccc(-c5nc6ccc(C)c(S(=O)(=O)O)c6s5)cc4s3)cc2)cc1` stands > 100 µM (inactive); under `Cc1ccc2nc(-c3ccc4nc(-c5ccc(NC(=O)c6ccc(Cl)c(Cl)c6)cc5)sc4c3)sc2c1S(=O)(=O)O`, 13 µM. Under `Cc1ccc2nc(-c3ccc4nc(-c5ccc(NC(=O)c6ccc7ccccc7c6)cc5)sc4c3)sc2c1S(=O)(=O)O` stands > 100 µM (inactive). Take `CCOc1ccc2c(NNC(=O)c3cnccn3)c3c(nc2c1)CCCC3`: the IC50 was > 100 µM (inactive). Under `Cc1ccc2nc(-c3ccc(NC(=O)c4ccc(NC(=O)Nc5ccccc5)cc4)cc3)sc2c1S(=O)(=O)O` stands > 100 µM (inactive).

`Cc1ccc2nc(-c3ccc4nc(-c5ccc(NC(=O)c6ccc(C(F)(F)F)cc6)cc5)sc4c3)sc2c1S(=O)(=O)O`: the IC50 was 5 µM. Under `Cc1ccc2nc(-c3ccc4nc(-c5ccc(NC(=O)c6ccc7nc(-c8ccc(N)cc8)sc7c6)cc5)sc4c3)sc2c1S(=O)(=O)O` stands 7 µM; under `Cc1ccc2nc(-c3ccc4nc(-c5ccc(NC(=O)c6ccc(F)cc6)cc5)sc4c3)sc2c1S(=O)(=O)O`, “inactive”; under `COc1cccc2c(=O)c3cc(Cl)cc(C(=O)Nc4cc(Cl)ccn4)c3[nH]c12`, “inactive”. Under `COc1ccc(C(=O)Nc2ccc(-c3nc4ccc(-c5nc6ccc(C)c(S(=O)(=O)O)c6s5)cc4s3)cc2)cc1` stands “inactive”; under `Cc1ccc2nc(-c3ccc4nc(-c5ccc(NC(=O)c6ccc(N)cc6)cc5)sc4c3)sc2c1S(=O)(=O)O`, 39 µM.

These data come from PubChem BioAssay AID623964 (The Scripps Research Institute Molecular Screening Center, 2012).
